# Measurements: ChEMBL document CHEMBL2407071, “Exploring 4-substituted-2-thiazolylhydrazones from 2-, 3-, and 4-acetylpyridine as selective and reversible hMAO-B inhibitors” (Eur J Med Chem, 2013)
# Experiments:
# [1] = target: T1, Amine oxidase [flavin-containing] B (Homo sapiens, UniProt P27338); assay: Inhibition of recombinant human MAO-B assessed as oxidation of kynuramine to 4-hydroxyquinoline after 20 mins by spectrofluorometric analysis
# T1 sequence (P27338 whole entry): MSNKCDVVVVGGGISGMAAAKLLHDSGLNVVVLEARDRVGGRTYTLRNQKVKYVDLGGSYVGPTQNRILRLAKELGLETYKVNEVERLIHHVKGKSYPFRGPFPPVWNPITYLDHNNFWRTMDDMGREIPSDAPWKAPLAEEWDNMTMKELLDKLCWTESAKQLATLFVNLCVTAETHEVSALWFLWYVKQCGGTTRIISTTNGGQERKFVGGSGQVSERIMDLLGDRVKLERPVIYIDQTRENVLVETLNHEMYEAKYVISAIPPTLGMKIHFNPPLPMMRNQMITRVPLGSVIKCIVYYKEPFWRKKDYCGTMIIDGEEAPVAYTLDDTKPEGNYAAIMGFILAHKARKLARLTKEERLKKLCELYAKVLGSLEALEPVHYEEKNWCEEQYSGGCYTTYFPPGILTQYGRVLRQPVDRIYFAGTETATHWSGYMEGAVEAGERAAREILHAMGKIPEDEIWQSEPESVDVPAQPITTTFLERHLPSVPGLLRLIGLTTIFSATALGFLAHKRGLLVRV
# How it was run: (§1)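 Enzyme from insect-cell microsomes expressing recombinant human MAO-A or MAO-B, at 0.0075 mg protein/mL, in 100 mM potassium phosphate pH 7.4 made isotonic with 20.2 mM KCl, with 4% DMSO. Kynuramine was 45 µM for MAO-A and 30 µM for MAO-B. Inhibitor range 0-100 µM, six log-spaced concentrations. Incubated 20 min at 37 °C, stopped with 2N NaOH and centrifuged. 4-Hydroxyquinoline read by fluorescence (ex 310/em 400 nm) against a calibration curve. One-site competition fit; three experiments, mean ± SD.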
# [2] = target: T2, Amine oxidase [flavin-containing] A (Homo sapiens, UniProt P21397); assay: Inhibition of recombinant human MAO-A assessed as oxidation of kynuramine to 4-hydroxyquinoline after 20 mins by spectrofluorometric analysis; how it was run: as §1
# T2 sequence (P21397 whole entry): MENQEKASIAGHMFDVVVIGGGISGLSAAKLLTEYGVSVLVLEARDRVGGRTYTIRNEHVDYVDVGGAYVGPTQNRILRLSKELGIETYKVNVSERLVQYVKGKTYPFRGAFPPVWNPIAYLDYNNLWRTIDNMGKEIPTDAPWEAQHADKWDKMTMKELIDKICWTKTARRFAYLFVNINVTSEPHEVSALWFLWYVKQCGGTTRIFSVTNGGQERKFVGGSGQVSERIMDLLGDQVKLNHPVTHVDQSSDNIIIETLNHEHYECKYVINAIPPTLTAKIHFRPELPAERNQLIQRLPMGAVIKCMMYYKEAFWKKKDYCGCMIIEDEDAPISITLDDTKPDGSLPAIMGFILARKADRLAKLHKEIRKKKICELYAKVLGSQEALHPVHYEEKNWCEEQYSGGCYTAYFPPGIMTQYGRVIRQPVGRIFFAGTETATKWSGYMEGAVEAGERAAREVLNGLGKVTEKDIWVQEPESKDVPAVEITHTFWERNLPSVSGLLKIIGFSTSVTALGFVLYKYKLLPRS
# [3] = target: T1, Amine oxidase [flavin-containing] B; assay: Competitive inhibition of recombinant human MAO-B using kynuramine as substrate by Lineweaver-Burk plot analysis
# [4] = target: T1, Amine oxidase [flavin-containing] B; assay: Reversible inhibition of recombinant human MAO-B assessed as oxidation of kynuramine to 4-hydroxyquinoline at IC50 to 2 times IC50 up to 60 mins by spectrofluorometric analysis; conditions: 1 h
# [5] = target: T1, Amine oxidase [flavin-containing] B; assay: Mixed type inhibition of recombinant human MAO-B using kynuramine as substrate by Lineweaver-Burk plot analysis
IC50 ([1]; read-out: IC50),IC50 ([2]; read-out: IC50),IC50 [1],IC50 [2],inhibition (INH) [3],inhibition (INH) [4],inhibition (INH) [5],SMILES
0.944 µM,21.3 µM,,,,,,C/C(=N\Nc1nc(-c2ccccc2)cs1)c1cccnc1
,,Not Active,Not Active,,,,C/C(=N/Nc1nc(C)cs1)c1ccncc1
0.013 µM,2.67 µM,,,Active,Active,,C/C(=N/Nc1nc(-c2ccccc2)cs1)c1ccncc1
,,Not Active,Not Active,,,,C/C(=N\Nc1nc(C)cs1)c1ccccn1
3.84 µM,16.6 µM,,,,,,C/C(=N\Nc1nc(-c2ccccc2)cs1)c1ccccn1
13.6 µM,6.91 µM,,,,,,C/C(=N\Nc1nc(C)cs1)c1cccnc1
0.0722 µM,6.57 µM,,,,Active,Active,CCOC(=O)c1csc(N/N=C(\C)c2cccnc2)n1
0.127 µM,6.63 µM,,,Active,Active,,CCOC(=O)c1csc(N/N=C(\C)c2ccncc2)n1
,,Not Active,Not Active,,,,CCOC(=O)c1csc(N/N=C(\C)c2ccccn2)n1
